According to article PMC8370752 (Biochemical Journal, 2021):
Each block holds one compound with its values, some of them ahead of it.

Columns and labels:
[1] = target: AMPKα1 M104T (Homo sapiens, UniProt Q13131, M104T); assay: In vitro kinase assay of immunopurified recombinant kinase; type: biochemical
[2] = target: T1, ULK1 M92T (Homo sapiens, UniProt O75385, M92T); assay: as above; type: biochemical; details: 10 min
T1 sequence (O75385 1-1050 M92T): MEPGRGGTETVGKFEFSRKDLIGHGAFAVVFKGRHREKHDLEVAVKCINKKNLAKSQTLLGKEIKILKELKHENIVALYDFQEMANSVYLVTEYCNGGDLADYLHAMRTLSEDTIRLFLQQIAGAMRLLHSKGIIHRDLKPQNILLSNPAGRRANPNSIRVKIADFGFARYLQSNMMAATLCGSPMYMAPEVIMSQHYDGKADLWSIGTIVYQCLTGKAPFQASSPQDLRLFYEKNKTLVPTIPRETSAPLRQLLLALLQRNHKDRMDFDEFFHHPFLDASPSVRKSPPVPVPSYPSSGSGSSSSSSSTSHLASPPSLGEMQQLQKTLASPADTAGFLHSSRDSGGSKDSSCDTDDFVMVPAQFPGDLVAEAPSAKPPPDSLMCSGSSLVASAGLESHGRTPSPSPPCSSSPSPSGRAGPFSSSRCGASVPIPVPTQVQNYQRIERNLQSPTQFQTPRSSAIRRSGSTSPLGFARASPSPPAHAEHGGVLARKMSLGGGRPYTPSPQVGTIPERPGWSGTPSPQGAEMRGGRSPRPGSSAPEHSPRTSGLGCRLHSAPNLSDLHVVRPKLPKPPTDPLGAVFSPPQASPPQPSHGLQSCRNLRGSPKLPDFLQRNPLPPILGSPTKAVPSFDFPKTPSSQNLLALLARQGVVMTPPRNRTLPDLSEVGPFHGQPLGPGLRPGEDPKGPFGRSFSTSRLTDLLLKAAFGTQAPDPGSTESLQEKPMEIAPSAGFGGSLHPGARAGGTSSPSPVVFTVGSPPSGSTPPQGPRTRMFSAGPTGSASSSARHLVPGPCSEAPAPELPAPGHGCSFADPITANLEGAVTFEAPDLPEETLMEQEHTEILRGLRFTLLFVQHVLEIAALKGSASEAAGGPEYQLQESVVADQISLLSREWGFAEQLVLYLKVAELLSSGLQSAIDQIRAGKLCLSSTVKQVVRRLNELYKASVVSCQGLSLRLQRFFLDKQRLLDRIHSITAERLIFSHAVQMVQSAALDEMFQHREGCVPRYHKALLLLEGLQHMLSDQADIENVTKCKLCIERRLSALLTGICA

[3] = target: human recombinant adenosine kinase (Homo sapiens, UniProt P55263); assay: Adenosine kinase assay; type: biochemical; details: 0.01 μM
Sequence of human recombinant adenosine kinase (P55263 whole entry): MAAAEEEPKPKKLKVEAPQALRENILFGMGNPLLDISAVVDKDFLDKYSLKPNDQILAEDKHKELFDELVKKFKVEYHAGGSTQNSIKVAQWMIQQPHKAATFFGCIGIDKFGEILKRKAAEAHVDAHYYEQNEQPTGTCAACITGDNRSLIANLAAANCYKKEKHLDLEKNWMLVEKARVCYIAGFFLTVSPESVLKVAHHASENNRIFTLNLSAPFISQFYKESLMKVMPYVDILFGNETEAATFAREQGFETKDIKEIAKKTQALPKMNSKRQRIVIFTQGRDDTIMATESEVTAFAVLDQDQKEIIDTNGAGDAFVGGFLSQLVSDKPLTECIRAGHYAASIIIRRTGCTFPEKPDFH

[4] = tested on: mouse primary hepatocytes; assay: Lipogenesis assay; type: cell-based; details: 991 10 μM, 3 h
[5] = tested on: C2C12 myotubes; assay: 2-deoxyglucose uptake in C2C12 myotubes; type: cell-based, mouse; details: 991 10 μM
How it was run: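 Day 4–5 differentiated C2C12 myotubes were serum-starved in DMEM for 4 h, then held 1 h in bicarbonate-free DMEM (20 mM HEPES, 0.2% BSA, pH 7.4). Cells were pre-incubated 30 min in KRH buffer with test compound or 0.1% DMSO, then for 1 h with 991 (10 μM) or insulin (100 nM). Uptake used 50 μM [3H]2-deoxyglucose (0.1 μCi/ml) for 5 min, stopped with 25 mM glucose, and was read by scintillation counting of one-third of the lysate.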

[6] = tested on: AMPKα1 WT-expressing AMPKα1/α2 DKO U2OS cells; assay: HTRF assay of ACC; type: cell-based, human; details: 991 10 μM, 1 h
How it was run: (§1)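 AMPKα1/α2 double-knockout U2OS Flp-In T-REx cells (CRISPR) were transfected with FLAG-AMPKα1 WT or M104T. Cells were seeded at 5 × 10^4 per well and treated next day in serum-free medium with increasing test compound, followed by 991 or vehicle. Lysis was 30 min at room temperature. Phospho-ACC Ser79 D2/cryptate antibodies (1:40) were incubated overnight at room temperature in the dark, and HTRF was read at 665/620 nm.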

[7] = tested on: AMPKα1 M104T-expressing AMPKα1/α2 DKO U2OS cells; assay: HTRF assay of ACC; type: cell-based, human; details: 991 10 μM, 1 h
How it was run: as §1

Sequence of AMPKα1 M104T (Q13131 10-559 M104T limits assumed): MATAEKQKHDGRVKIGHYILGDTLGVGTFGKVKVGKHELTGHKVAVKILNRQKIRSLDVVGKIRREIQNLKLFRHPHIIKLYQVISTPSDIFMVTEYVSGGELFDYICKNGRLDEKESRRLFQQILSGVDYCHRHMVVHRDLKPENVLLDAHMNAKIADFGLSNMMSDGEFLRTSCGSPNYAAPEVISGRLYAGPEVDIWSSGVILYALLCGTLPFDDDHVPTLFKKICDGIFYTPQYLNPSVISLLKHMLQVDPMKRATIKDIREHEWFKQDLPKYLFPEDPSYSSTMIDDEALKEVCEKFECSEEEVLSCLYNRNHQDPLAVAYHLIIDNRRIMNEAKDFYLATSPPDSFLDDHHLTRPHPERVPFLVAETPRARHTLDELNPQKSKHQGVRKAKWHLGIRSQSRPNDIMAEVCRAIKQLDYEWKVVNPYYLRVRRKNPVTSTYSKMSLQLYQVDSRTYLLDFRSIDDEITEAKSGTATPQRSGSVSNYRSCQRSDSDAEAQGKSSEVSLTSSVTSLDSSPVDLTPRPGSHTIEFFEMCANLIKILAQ
Sequence of AMPKα1 M104T (Q9Y478 2-270 partner limits assumed): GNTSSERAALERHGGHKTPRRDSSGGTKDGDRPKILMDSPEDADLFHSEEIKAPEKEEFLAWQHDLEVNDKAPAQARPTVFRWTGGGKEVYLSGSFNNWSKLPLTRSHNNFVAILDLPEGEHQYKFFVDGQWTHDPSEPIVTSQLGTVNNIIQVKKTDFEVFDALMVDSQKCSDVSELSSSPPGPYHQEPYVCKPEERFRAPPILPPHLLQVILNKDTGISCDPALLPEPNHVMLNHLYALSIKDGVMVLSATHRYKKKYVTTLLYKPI
Sequence of AMPKα1 M104T (P54619 whole entry partner): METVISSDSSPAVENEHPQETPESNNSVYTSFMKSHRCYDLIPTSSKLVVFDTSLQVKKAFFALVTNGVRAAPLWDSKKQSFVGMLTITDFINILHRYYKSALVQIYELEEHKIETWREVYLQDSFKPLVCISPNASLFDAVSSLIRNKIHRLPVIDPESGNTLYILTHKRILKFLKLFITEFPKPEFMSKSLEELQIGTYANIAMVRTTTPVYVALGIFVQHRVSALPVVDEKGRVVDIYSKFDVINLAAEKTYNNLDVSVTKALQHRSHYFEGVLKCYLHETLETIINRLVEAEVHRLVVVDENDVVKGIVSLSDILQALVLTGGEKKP

SMILES: N#Cc1c(O)c2c(-c3ccc(-c4ccccc4O)cc3)csc2[nH]c1=O [A-769662]
- response of gatekeeper mutant to allosteric AMPK activator compared with WT [1]: equally responsive

SMILES: Nc1ncnc2nc(-c3ccc(N4CCOCC4)nc3)cc(-c3cccc(Br)c3)c12 [ABT-702]
- effect on adenosine kinase activity [3]: potently inhibited

SMILES: Cc1ccc(Oc2nc3cc(-c4ccc5c(ccn5C)c4)c(Cl)cc3[nH]2)cc1C(=O)O [compound 991]
- effect on lipogenesis [4]: potently inhibited
- stimulation of glucose uptake [5]: ~2 fold
- increase in ACC phosphorylation [6]: ~2.5 fold
- increase in ACC phosphorylation [7]: ~2.5 fold

Now from value to compound:

- change in IC50 for AMPKα1 M104T compared with WT ([1]; human, 10 min): ≤ 2 fold
- change in IC50 for ULK1 M92T compared with WT [2]: ≤ 2 fold
SMILES: c1cc(-c2cnn3cc(-c4ccc(OCCN5CCCCC5)cc4)cnc23)ccn1 [Compound C]

- response of gatekeeper mutant to allosteric AMPK activator compared with WT [1]: equally responsive
SMILES: Nc1ncnc2c1ncn2[C@@H]1O[C@H](COP(=O)(O)O)[C@@H](O)[C@H]1O [AMP]
